Assay results published in ChEMBL document CHEMBL5303300, “EUbOPEN Chemogenomics Library - Multiplex” (2023).
Values joined by “and” are separate entries in the source; they are usually repeats but may differ in a detail not shown here. Equal values may be shown once.

Test system: U2OS
Experiment: Multiplex assay against U2OS
Assay type: toxicity, cell-based
Conditions: human, number of replicates 2
Outline: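 Four dyes were applied at seeding to live cells: Hoechst33342, BioTracker Green Microtubule Cytoskeleton Dye, MitoTracker Red and Annexin V Alexa Fluor 680. Imaging after compound addition used a CQ1 microscope at 37°C and 5% CO2. CellPathfinder machine-learning gating then sorted cells into Hoechst high-intensity objects or normal cells, normal cells into healthy, pyknosed or fragmented nuclei, and pyknosed cells into mitotic or apoptotic, with tubulin, mitochondrial-mass and membrane-permeability phenotypes given as per cents of healthy-nucleus cells.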

[1] = 12 h, 1 µM, compound concentration 1 uM
[2] = 12 h, 10 µM, compound concentration 10 uM
[3] = 24 h, 1 µM, compound concentration 1 uM
[4] = 24 h, 10 µM, compound concentration 10 uM
[5] = 48 h, 1 µM, compound concentration 1 uM
[6] = 48 h, 10 µM, compound concentration 10 uM

## O=C(Nc1ccnc(NC(=O)C2CC2)c1)c1c(Cl)cccc1Cl
[1]
  Population Apoptotic (%): 33% and 84%
  Population Hoechst High Intensity Objects (%): 0%
  Population Membrane Permeable-Phenotype (%): 4% and 3%
  Population Mitochondria Different-Phenotype (%): 0% and 4%
  Population Normal (%): 100%
  Population Tubulin-Different-Phenotype (%): 81% and 83%
  Total Cell Count: 114 and 143
[2]
  Population Apoptotic (%): 60% and 58%
  Population Healthy Nuclei (%): 36% and 74%
  Population Hoechst High Intensity Objects (%): 0%
  Population Mitochondria Different-Phenotype (%): 14% and 0%
  Population Mitotic Cells (%): 40% and 41%
  Population Normal (%): 100%
  Population Pyknosed Nuclei (%): 26% and 19%
  Population Tubulin-Different-Phenotype (%): 71% and 58%
[3]
  Population Apoptotic (%): 60% and 90%
  Population Hoechst High Intensity Objects (%): 0%
  Population Membrane Permeable-Phenotype (%): 4% and 3%
  Population Mitochondria Different-Phenotype (%): 0% and 2%
  Population Normal (%): 99% and 100%
  Population Pyknosed Nuclei (%): 3% and 12%
  Population Tubulin-Different-Phenotype (%): 76% and 90%
  Total Cell Count: 131 and 182
[4]
  Population Apoptotic (%): 66% and 87%
  Population Healthy Nuclei (%): 32% and 62%
  Population Hoechst High Intensity Objects (%): 0%
  Population Mitochondria Different-Phenotype (%): 10% and 0%
  Population Mitotic Cells (%): 33% and 12%
  Population Normal (%): 100%
  Population Pyknosed Nuclei (%): 19% and 29%
  Population Tubulin-Different-Phenotype (%): 70% and 66%
[5]
  Population Apoptotic (%): 75% and 76%
  Population Healthy Nuclei (%): 32% and 82%
  Population Hoechst High Intensity Objects (%): 0%
  Population Membrane Permeable-Phenotype (%): 5% and 1%
  Population Mitochondria Different-Phenotype (%): 2% and 1%
  Population Mitotic Cells (%): 25% and 23%
  Population Normal (%): 99% and 100%
  Population Pyknosed Nuclei (%): 3% and 10%
  Population Tubulin-Different-Phenotype (%): 89% and 92%
[6]
  Population Apoptotic (%): 100% and 80%
  Population Hoechst High Intensity Objects (%): 0%
  Population Membrane Permeable-Phenotype (%): 16% and 14%
  Population Mitochondria Different-Phenotype (%): 16% and 6%
  Population Mitotic Cells (%): 0% and 20%
  Population Normal (%): 100% and 99%
  Population Pyknosed Nuclei (%): 23% and 35%
  Population Tubulin-Different-Phenotype (%): 50% and 68%

## CSc1cc2c(cc1C(F)(F)F)N(C(=O)Nc1cccnc1)CC2
[1]
  Population Apoptotic (%): 33% and 45%
  Population Healthy Nuclei (%): 61% and 90%
  Population Hoechst High Intensity Objects (%): 0%
  Population Membrane Permeable-Phenotype (%): 0% and 2%
  Population Mitochondria Different-Phenotype (%): 0% and 1%
  Population Mitotic Cells (%): 66% and 54%
  Population Normal (%): 100%
  Population Pyknosed Nuclei (%): 17% and 8%
  Population Tubulin-Different-Phenotype (%): 71% and 84%
[2]
  Population Apoptotic (%): 42% and 66%
  Population Healthy Nuclei (%): 82% and 50%
  Population Hoechst High Intensity Objects (%): 0% and 3%
  Population Membrane Permeable-Phenotype (%): 0% and 7%
  Population Mitochondria Different-Phenotype (%): 0%
  Population Mitotic Cells (%): 57% and 33%
  Population Normal (%): 100% and 96%
  Population Pyknosed Nuclei (%): 12% and 11%
  Population Tubulin-Different-Phenotype (%): 94% and 38%
[3]
  Population Apoptotic (%): 60% and 26%
  Population Healthy Nuclei (%): 69% and 89%
  Population Hoechst High Intensity Objects (%): 0%
  Population Membrane Permeable-Phenotype (%): 3% and 1%
  Population Mitochondria Different-Phenotype (%): 0%
  Population Mitotic Cells (%): 40% and 73%
  Population Normal (%): 100%
  Population Pyknosed Nuclei (%): 12% and 6%
  Population Tubulin-Different-Phenotype (%): 66% and 84%
[4]
  Population Apoptotic (%): 100% and 45%
  Population Healthy Nuclei (%): 66% and 88%
  Population Hoechst High Intensity Objects (%): 2% and 0%
  Population Membrane Permeable-Phenotype (%): 0% and 1%
  Population Mitochondria Different-Phenotype (%): 0% and 1%
  Population Normal (%): 97% and 100%
  Population Pyknosed Nuclei (%): 11% and 7%
  Population Tubulin-Different-Phenotype (%): 58% and 93%
[5]
  Population Apoptotic (%): 83% and 46%
  Population Fragmented Nuclei (%): 6% and 2%
  Population Healthy Nuclei (%): 83% and 90%
  Population Hoechst High Intensity Objects (%): 3% and 0%
  Population Membrane Permeable-Phenotype (%): 6% and 1%
  Population Mitochondria Different-Phenotype (%): 0%
  Population Normal (%): 96% and 100%
  Population Pyknosed Nuclei (%): 10% and 6%
  Population Tubulin-Different-Phenotype (%): 67% and 85%
[6]
  Population Apoptotic (%): 29% and 42%
  Population Fragmented Nuclei (%): 3% and 10%
  Population Healthy Nuclei (%): 89% and 75%
  Population Hoechst High Intensity Objects (%): 0% and 2%
  Population Membrane Permeable-Phenotype (%): 1% and 0%
  Population Mitochondria Different-Phenotype (%): 0%
  Population Mitotic Cells (%): 70% and 57%
  Population Normal (%): 100% and 98%
  Population Pyknosed Nuclei (%): 7% and 14%
  Population Tubulin-Different-Phenotype (%): 94% and 40%

## Cc1cn(CCN2CCN(c3ccccc3-c3cc(C#N)cc(C(=O)NCCCN4CCCC4)c3)CC2)c2ccccc12
[1]
  Population Apoptotic (%): 100% and 75%
  Population Healthy Nuclei (%): 73% and 79%
  Population Hoechst High Intensity Objects (%): 0%
  Population Membrane Permeable-Phenotype (%): 8% and 10%
  Population Mitochondria Different-Phenotype (%): 25% and 38%
  Population Mitotic Cells (%): 0% and 25%
  Population Normal (%): 100%
  Population Pyknosed Nuclei (%): 10% and 16%
  Population Tubulin-Different-Phenotype (%): 38% and 27%
[2]
  Population Apoptotic (%): 100% and 82%
  Population Fragmented Nuclei (%): 37% and 13%
  Population Healthy Nuclei (%): 37% and 53%
  Population Hoechst High Intensity Objects (%): 0%
  Population Membrane Permeable-Phenotype (%): 33% and 41%
  Population Mitochondria Different-Phenotype (%): 62% and 56%
  Population Mitotic Cells (%): 0% and 17%
  Population Normal (%): 100%
  Population Pyknosed Nuclei (%): 25% and 33%
  Population Tubulin-Different-Phenotype (%): 91%
  Total Cell Count: 64 and 135
[3]
  Population Apoptotic (%): 73% and 87%
  Population Healthy Nuclei (%): 54% and 85%
  Population Hoechst High Intensity Objects (%): 0%
  Population Membrane Permeable-Phenotype (%): 8% and 7%
  Population Mitochondria Different-Phenotype (%): 23% and 47%
  Population Mitotic Cells (%): 26% and 12%
  Population Normal (%): 100%
  Population Pyknosed Nuclei (%): 24% and 12%
  Population Tubulin-Different-Phenotype (%): 29% and 24%
[4]
  Population Apoptotic (%): 90% and 88%
  Population Fragmented Nuclei (%): 18% and 32%
  Population Healthy Nuclei (%): 42% and 24%
  Population Hoechst High Intensity Objects (%): 0% and 1%
  Population Membrane Permeable-Phenotype (%): 65% and 35%
  Population Mitochondria Different-Phenotype (%): 47% and 78%
  Population Mitotic Cells (%): 9% and 12%
  Population Normal (%): 99% and 98%
  Population Pyknosed Nuclei (%): 39% and 43%
  Population Tubulin-Different-Phenotype (%): 94% and 92%
  Total Cell Count: 162 and 59
[5]
  Population Apoptotic (%): 88% and 81%
  Population Healthy Nuclei (%): 60% and 81%
  Population Hoechst High Intensity Objects (%): 0%
  Population Mitochondria Different-Phenotype (%): 11% and 26%
  Population Mitotic Cells (%): 11% and 18%
  Population Normal (%): 100%
  Population Pyknosed Nuclei (%): 22% and 14%
  Population Tubulin-Different-Phenotype (%): 24% and 31%
[6]
  Population Apoptotic (%): 100% and 92%
  Population Fragmented Nuclei (%): 17% and 50%
  Population Hoechst High Intensity Objects (%): 0% and 1%
  Population Membrane Permeable-Phenotype (%): 74% and 40%
  Population Mitochondria Different-Phenotype (%): 48% and 20%
  Population Mitotic Cells (%): 0% and 7%
  Population Normal (%): 100% and 98%
  Population Pyknosed Nuclei (%): 38% and 41%
  Population Tubulin-Different-Phenotype (%): 94% and 80%
  Total Cell Count: 168 and 63

## CNS(=O)(=O)c1ccc(N(C)C)c(Nc2ncnc3cc(OC)c(OC)cc23)c1
[1]
  Population Apoptotic (%): 100% and 61%
  Population Healthy Nuclei (%): 73% and 84%
  Population Hoechst High Intensity Objects (%): 0%
  Population Membrane Permeable-Phenotype (%): 0%
  Population Mitochondria Different-Phenotype (%): 0%
  Population Normal (%): 100% and 99%
  Population Pyknosed Nuclei (%): 11% and 12%
  Population Tubulin-Different-Phenotype (%): 73% and 87%
[2]
  Population Apoptotic (%): 50% and 64%
  Population Healthy Nuclei (%): 44% and 86%
  Population Hoechst High Intensity Objects (%): 0%
  Population Membrane Permeable-Phenotype (%): 3% and 2%
  Population Mitochondria Different-Phenotype (%): 0% and 2%
  Population Mitotic Cells (%): 50% and 35%
  Population Normal (%): 100%
  Population Pyknosed Nuclei (%): 20% and 10%
  Population Tubulin-Different-Phenotype (%): 42% and 64%
  Total Cell Count: 59 and 156
[3]
  Population Apoptotic (%): 60% and 71%
  Population Healthy Nuclei (%): 60% and 88%
  Population Hoechst High Intensity Objects (%): 0%
  Population Membrane Permeable-Phenotype (%): 5% and 1%
  Population Mitochondria Different-Phenotype (%): 0% and 1%
  Population Mitotic Cells (%): 40% and 28%
  Population Normal (%): 100%
  Population Pyknosed Nuclei (%): 16% and 9%
  Population Tubulin-Different-Phenotype (%): 72% and 88%
[4]
  Population Apoptotic (%): 87% and 63%
  Population Healthy Nuclei (%): 66% and 82%
  Population Hoechst High Intensity Objects (%): 0%
  Population Membrane Permeable-Phenotype (%): 5% and 3%
  Population Mitochondria Different-Phenotype (%): 5% and 1%
  Population Mitotic Cells (%): 12% and 36%
  Population Normal (%): 100% and 99%
  Population Pyknosed Nuclei (%): 13% and 14%
  Population Tubulin-Different-Phenotype (%): 51% and 64%
[5]
  Population Apoptotic (%): 50% and 76%
  Population Healthy Nuclei (%): 69% and 90%
  Population Hoechst High Intensity Objects (%): 0%
  Population Membrane Permeable-Phenotype (%): 4% and 0%
  Population Mitochondria Different-Phenotype (%): 2% and 0%
  Population Mitotic Cells (%): 50% and 23%
  Population Normal (%): 100%
  Population Pyknosed Nuclei (%): 10% and 5%
  Population Tubulin-Different-Phenotype (%): 82% and 92%
[6]
  Population Apoptotic (%): 83% and 66%
  Population Healthy Nuclei (%): 52% and 78%
  Population Hoechst High Intensity Objects (%): 0%
  Population Membrane Permeable-Phenotype (%): 13% and 5%
  Population Mitochondria Different-Phenotype (%): 1% and 5%
  Population Mitotic Cells (%): 16% and 33%
  Population Normal (%): 99%
  Population Pyknosed Nuclei (%): 11% and 14%
  Population Tubulin-Different-Phenotype (%): 58% and 68%
